This is a sample that favours compounds with a hit; in the whole collection about 9.2% have one here.
PTEN del growth: growth suppression of PTEN-null HCT116, primary screen, cell-based, CellTiter-Glo; 1.2% of 140,000 active; viability, % at 10 µM; AID 827, 2007; HCT116 PTEN-null viability, 60 h; stronger effect = lower value;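 active = viability at or below a set limit, 4 SD under the median of all tested compounds, cut at about 3.7% in these data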;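 also: PTEN knockout HCT116 line with beta catenin targeted HCT116 as companion control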
Autophagy mod: autophagy modulators in MEF cells, primary screen, imaging, high-content, MEF GFP-LC3; MEF GFP-LC3 puncta imaging; test concentration mostly 10 µM; 0.98% of 190,000 active; AID 463193, 2010; calls only at 10 µM (by protocol);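 active = percentage of spot-positive cells more than 3 SD above its plate mean, without a fluorescence outlier flag or 80% toxicity; inconclusive = no clear call, values can overlap the other calls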;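 also: spot-positive cell cutoff set from DMSO-treated cells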
Lmaj promast: Leishmania major promastigote growth inhibition, primary screen | Leishmania major promastigotes, resazurin fluorescence viability | inhibition, % at 10 µM | 9% of 200,000 active; in the data active = inhibition above about 50%;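 also: promastigotes grown with compound for 44 hours at 28 °C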
bCat KO growth: primary screen for growth suppressors in beta-catenin knockout HCT116 cells (colon tumor, human); HCT116 beta-catenin knockout viability, CellTiter-Glo, 60 h; stronger effect = lower value; viability, % at 10 µM; 1.5% of 140,000 active; AID 818, 2007;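 active = viability at or under a set limit, the compound median less 4 SD, cut at about 6% in these data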;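 also: 0% = Hyamine 1622 control at 20 µM and 100% = untreated cell control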
Dynein transport: inhibitors of GR-EGFP nuclear translocation, primary screen, dynein cargo transport inhibitor project, imaging, high-content, 3617.4 mouse cells; test concentration mostly 20 µM; stimulated with dexamethasone, 1 µM; stronger effect = lower value; z-score, hits read low; AID 1381, 2008; 0.47% of 220,000 active;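 active = plate z-score of nuclear minus cytoplasmic receptor signal below a set negative limit, without overly bright fluorescence or cell loss, cut at about -3.5 in these data, passing the limit was not always enough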;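 also: z-score of nuclear minus cytoplasmic ring GR-EGFP intensity difference per well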
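Buffer or medium: Induction medium lacking tetracycline, stripped serum | Also added: Dexamethasone agonist, 1.0 µM final, for 30 min | Timing: 48 h induction, 1 h compound, 30 min dex at 37 °C | Detection: Formaldehyde fixation, Hoechst nuclear stain, 10x automated fluorescence imaging | Measure: Nuclear versus cytoplasmic GR-EGFP signal, averaged per well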
Dynein confirm: dynein cargo transport inhibitors, GR-EGFP translocation, confirmation, imaging, high-content imaging, GR-EGFP cells; AID 463116, 2010; 3617.4 GR-EGFP nuclear translocation imaging, dexamethasone-induced; calls only at 20 µM; shares compounds with Dynein transport; 69% of 1,000 active;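 active = inhibition of receptor movement into the nucleus at or above a set limit in both runs, with normal cell brightness and cell count; inconclusive = limit reached in only one run, brightness and count normal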;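 also: dexamethasone at 1 µM final in well for 30 min; nuclear minus cytoplasmic GR-EGFP mean intensity difference in channel 2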
* hit, by the source's call; i = inactive; ? = inconclusive; . = no result given; + = active, no number.

SMILES	PTEN del growth	Autophagy mod	Lmaj promast	bCat KO growth	Dynein transport	Dynein confirm
COC(=O)c1ccc(NC(=O)C23CCC(C)(C(=O)O2)C3(C)C)cc1 (stereo not drawn)	107.2	i	2.4	99.5	2.61	.
O=C(c1ccccc1[N+](=O)[O-])n1cnc2ccccc21	.	i	-1.8	.	0.186	.
Cc1ccc(-c2csc3nc(C)n(-n4c(C)ccc4C)c(=O)c23)o1	78.2	i	6.8	86.4	-4*	i
CN(C)S(=O)(=O)c1cc(C(=O)OCCn2cnc3c2c(=O)n(C)c(=O)n3C)ccc1Cl	.	i	2.2	.	0.568	.
CCOc1cc(C=C(C(=O)OC)C(=O)OC)ccc1OCc1ccc([N+](=O)[O-])cc1	41.8	i	33.2	10.4	-5.7*	+
CCOCCCn1c(SCC(=O)/C(C#N)=C(\C)N)nc2ccccc2c1=O	101.1	i	23.5	103.1	0.152	.
C#CC(=O)N(c1ccc(OC)c(OC)c1)C(C(=O)NC1CCCC1)c1cccs1 (stereo not drawn)	1.7*	i	100.2*	1.3*	-4.73*	+
COc1ccc(C(=O)C(CN2CCCC2)c2ccccc2)cc1 (stereo not drawn)	1.1*	i	100.4*	2.2*	-4.28*	+
CCCC(=O)N(C1CC(C)C(C#N)(C#N)C1(C#N)C#N)N(C)C (stereo not drawn)	.	.	.	.	-5.34*	i
NC(=O)c1cnn(-c2ccc3ccccc3c2)c1N	.	i	-14.0	.	-0.238	.
COc1ccc(-c2onc3ccc(Cl)cc23)cc1OC	.	i	7.0	.	1.15	.
CC(C)CC(=O)/C=C/n1c(=S)oc2ccccc21	2.4*	i	9.3	3.8*	-3.96*	+
Cn1nc([N+](=O)[O-])c(C(C#N)c2nc3ccccc3n2C)c(Cl)c1=O (stereo not drawn)	71.2	i	0.3	65.8	-3.63*	i
CCC1=C2CC[C@H]3C(=O)N(c4ccccc4)C(=O)[C@H]3[C@H]2[C@@]2(C)C(=NCc3ccccc3)OC(=O)N2C1=O	.	.	.	.	-4.16*	+
Cc1cccc(C2=NC(C(F)(F)F)(C(F)(F)F)c3c(n(-c4ccc(F)cc4)c(=O)[nH]c3=O)N2)c1	69.4	i	74.5*	67.4	-3.74*	i
O=C(CN1CCC(N2CCCCC2)CC1)N1CCOCC1	.	i	-12.8	.	1.6	.
CCC(=O)Nc1ccc(/C=C(\C(C)=O)C(=O)c2ccccc2)cc1	.	.	.	.	-4.09*	+
CC1=NOC(=O)/C1=C\c1ccc(-c2ccc(Br)cc2)o1	.	i	62.0*	.	-4.13*	?
O=C(Cn1ncc(Cl)c(Cl)c1=O)N1CCN(Cc2ccccc2)CC1	.	i	39.7	.	-5.05*	+
Cc1nc([N+](=O)[O-])c(Br)n1Cc1ccccc1	.	.	.	.	-5.87*	+
COCCCNC(=O)c1ccccc1Oc1ccccc1	98.2	i	5.1	98.1	0.0144	.
COc1ccc(-c2nc(-c3ccc(NC(=O)c4ccc(Br)o4)cc3)no2)cc1OC	95.2	i	-3.9	94.6	-0.0726	.
O=C(c1cc2c(s1)CCCC2)N1CCN(c2ccccc2)CC1	.	i	-10.5	.	-0.546	.
CCOc1cc(/C=C\[N+](=O)[O-])ccc1OCC(=O)Nc1ccccc1C	1.9*	i	71.2*	2.1*	-3.55*	+
CC1C/C(=C/c2ccco2)C(=O)/C(=C/c2ccco2)C1 (stereo not drawn)	60.1	i	6.5	55.9	-3.73	+
SMILES	PTEN del growth	Autophagy mod	Lmaj promast	bCat KO growth	Dynein transport	Dynein confirm
O=C(CC1CCCC1)Nc1ccc2c(c1)CCC2	87.8	i	3.2	85.0	-1.08	.
Cc1ccc(C2=NOC(=O)/C2=C\c2ccc(C)o2)cc1	.	.	.	.	-5.65*	+
CSC(SC)=C(C#N)C(=O)c1ccccc1	.	.	.	.	-4.79*	+
O=c1c(Cl)c(Cl)cnn1-c1ccccc1	0.9*	i	90.5*	0.9*	-4.62*	+
O=C(Cn1ncc(Cl)c(Cl)c1=O)N1CCOCC1	.	i	14.3	.	-4.2*	+
Cc1ccc(CN=c2c([N+](=O)[O-])nn(-c3cccc(Cl)c3)n2O)cc1	.	i	19.9	.	-0.451	.
Cc1ccccc1-n1nc(C)c2cc(C(=O)N3CCN(S(=O)(=O)c4ccc(Cl)cc4)CC3)sc21	65.4	i	37.8	65.2	-0.332	.
CC(=O)C1C(=O)C=C(c2cccs2)CC1c1ccccc1 (stereo not drawn)	.	i	0.3	.	-0.184	.
O=C(CN(C1CCCCC1)S(=O)(=O)c1ccc(F)cc1)NCc1ccncc1	93.9	i	2.5	94.5	-0.323	.
COc1ccc(S(=O)(=O)N2CCCCCC2)cc1	103.0	i	-3.9	101.9	1.32	.
Oc1c(CN2CCN(c3ccccc3)CC2)cc(Br)c2cccnc12	.	.	.	.	-1.37	.
CCOC(=O)c1c(C)nc2sc3c(=O)[nH]cnc3c2c1-c1ccc(OC)cc1	93.3	i	4.1	92.1	1.23	.
Cc1[nH]c2ccccc2c1/C=N/Nc1ccc([N+](=O)[O-])cc1S(=O)(=O)Nc1ccc(Cl)cc1	43.1	+	94.8*	57.4	-5.35	i
CCOc1ccc(C(=O)C(CCC(CN(C)C)C(=O)c2ccc(OCC)cc2)CN(C)C)cc1 (stereo not drawn)	1.3*	i	100.5*	1.1*	-4.09*	i
COc1ccc(C2CC(=O)C=C(NNS(=O)(=O)c3ccc(C)cc3)C2)cc1 (stereo not drawn)	90.9	i	-5.6	100.7	-0.53	.
OC(COC(c1ccccc1)c1ccccc1)CN1CCOCC1 (stereo not drawn)	.	i	3.1	.	0.0104	.
CN(C)c1nc(C=C(C#N)C#N)c(Cl)n1-c1ccc(F)cc1	.	i	24.2	.	-6.64*	+
COc1cccc(C(=O)C(C#N)=C(SC)SC)c1	.	.	.	.	-4.53*	+
COc1ccc([N+](=O)[O-])c(S(=O)(=O)c2ccccc2)n1	.	.	.	.	-5.53*	+
O=C(c1ccco1)N1CCN(CC(O)Cn2c3ccccc3c3ccccc32)CC1 (stereo not drawn)	105.5	i	5.8	100.5	0.142	.
C=CCSc1nnc(C)c(/C=C/Nc2ccc(Cl)cc2)n1	.	+	22.9	.	-7.75	+
O=C(COC(=O)c1ccc(CO)cc1)Nc1ccc(OC(F)F)cc1	.	i	-4.7	.	1.53	.
CCN(CC1COc2ccccc2O1)C(=S)Nc1ccc(F)cc1 (stereo not drawn)	84.4	i	41.5	86.5	0.00469	.
Cc1ccccc1N/N=C1\CCCNC1=O	100.0	i	-6.7	102.3	0.248	.
COc1ccc(N2C(=O)CC(Sc3nnnn3-c3ccc(F)cc3)C2=O)cc1 (stereo not drawn)	.	i	-2.9	.	-3.96	+
O=C(NC(=S)NCCO)c1cn(-c2ccccc2)nc1-c1ccccc1	.	i	25.2	.	-1.15	.

High-throughput results deposited in PubChem BioAssay by several laboratories.
